# Assay results as given in ChEMBL document CHEMBL2010799, “Hypoglycemic diterpenoids from Tinospora crispa” (2012).
# The source made the active and inactive calls. The rule behind the calls is not given here.
# Assays:
# [1] = Blockade of ATP-sensitive K+ channels
# Mus musculus [2] = experiment: Antidiabetic activity in normal ICR mouse assessed as reduction in plasma glucose level at 5 mg/kg, ip after 60 mins; assay type: functional, organism-based; parameters: dose 5 mg/kg
# Outline: (§1)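 ICR mice (normal, STZ-induced T1DM, or diet-induced T2DM) received a single ip injection in 2% DMSO/normal saline vehicle. Orbital plexus blood was drawn under pentobarbital anesthesia before and 60 min after injection. Plasma glucose was read with a glucose kit and analyzer and expressed as percent decrease, (Gi − Gt)/Gi × 100%. Seven animals per group, mean ± SEM.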
# Mus musculus [3] = experiment: Antidiabetic activity in STZ-induced ICR mouse T1DM model assessed as reduction in plasma glucose level at 5 mg/kg, ip after 60 mins; assay type: functional, organism-based; parameters: dose 5 mg/kg; outline: as §1
# MIN6 = experiment: Induction of insulin secretion in mouse MIN6 cells; assay type: functional, cell-based
# Mus musculus [4] = experiment: Antidiabetic activity in normal ICR mouse assessed as increase in plasma insulin level at 5 mg/kg, ip after 60 mins by ELISA (reference value: 52.5 +/- 4.6 pmol/L); assay type: functional; details: route intraperitoneal
# Mus musculus [5] = experiment: Antidiabetic activity in diet-induced ICR mouse T2DM model assessed as increase in plasma insulin level at 5 mg/kg, ip after 60 mins by ELISA (reference value: 123.5 +/- 10.2 pmol/L); assay type: functional; details: route intraperitoneal
# Mus musculus [6] = experiment: Antidiabetic activity in normal ICR mouse assessed as reduction in plasma glucose level at 5 mg/kg, ip after 60 mins (reference value: 102 +/- 3.7 mg/dL); assay type: functional; details: route intraperitoneal; outline: as §1
# Mus musculus [7] = experiment: Antidiabetic activity in diet-induced ICR mouse T2DM model assessed as reduction in plasma glucose level at 5 mg/kg, ip after 60 mins (reference value: 170 +/- 2.8 mg/dL); assay type: functional; details: route intraperitoneal; outline: as §1
# Mus musculus [8] = experiment: Antidiabetic activity in STZ-induced ICR mouse T1DM model assessed as reduction in plasma glucose level at 5 mg/kg, ip after 60 mins relative to metformin at 200 mg/kg, ip; assay type: functional
# Mus musculus [9] = experiment: Antidiabetic activity in normal ICR mouse assessed as reduction in plasma glucose level at 5 mg/kg, ip after 60 mins relative to metformin at 200 mg/kg, ip; assay type: functional
# Mus musculus [10] = experiment: Antidiabetic activity in normal ICR mouse assessed as reduction in plasma glucose level at 200 mg/kg, ip after 60 mins; assay type: functional, organism-based; parameters: dose 200 mg/kg; outline: as §1
# Mus musculus [11] = experiment: Antidiabetic activity in STZ-induced ICR mouse T1DM model assessed as reduction in plasma glucose level at 200 mg/kg, ip after 60 mins; assay type: functional, organism-based; parameters: dose 200 mg/kg; outline: as §1
# Mus musculus [12] = experiment: Antidiabetic activity in STZ-induced ICR mouse T1DM model assessed as increase in plasma insulin level at 200 mg/kg, ip after 60 mins by ELISA (reference value: 13.5 +/- 1.1 pmol/L); assay type: functional; details: route intraperitoneal
# Mus musculus [13] = experiment: Antidiabetic activity in diet-induced ICR mouse T2DM model assessed as increase in plasma insulin level at 5 mg/kg, ip after 60 mins by ELISA (reference value: 112.1 +/- 6.3 pmol/L); assay type: functional; details: route intraperitoneal
# Mus musculus [14] = experiment: Antidiabetic activity in STZ-induced ICR mouse T1DM model assessed as increase in plasma insulin level at 0.1 mg/kg, ip after 60 mins by ELISA (reference value: 15.2 +/- 0.8 pmol/L); assay type: functional; details: route intraperitoneal
# Mus musculus [15] = experiment: Antidiabetic activity in STZ-induced ICR mouse T1DM model assessed as increase in plasma insulin level at 3 mg/kg, ip after 60 mins by ELISA (reference value: 13.8 +/- 1.6 pmol/L); assay type: functional; details: route intraperitoneal
# Mus musculus [16] = experiment: Antidiabetic activity in normal ICR mouse assessed as reduction in plasma glucose level after 60 to 150 mins post glucose challenge by ip glucose tolerance test; assay type: functional, organism-based
# Mus musculus [17] = experiment: Antidiabetic activity in normal ICR mouse assessed as reduction in plasma glucose level after 30 mins post glucose challenge by ip glucose tolerance test (reference value: 346 +/- 15 mg/dL); assay type: functional
# Mus musculus [18] = experiment: Antidiabetic activity in normal ICR mouse assessed as increase in plasma insulin level at 3 mg/kg, ip after 60 mins by ELISA (reference value: 52 +/- 3.7 pmol/L); assay type: functional; details: route intraperitoneal
# Mus musculus [19] = experiment: Antidiabetic activity in normal ICR mouse assessed as increase in plasma insulin level at 5 mg/kg, ip after 60 mins by ELISA (reference value: 57.6 +/- 2.4 pmol/L); assay type: functional; details: route intraperitoneal
# Mus musculus [20] = experiment: Antidiabetic activity in normal ICR mouse assessed as increase in plasma insulin level at 0.5 mg/kg, ip after 60 mins by ELISA (reference value: 53.1 +/- 3.3 pmol/L); assay type: functional; details: route intraperitoneal
# Mus musculus [21] = experiment: Antidiabetic activity in STZ-induced ICR mouse T1DM model assessed as decrease in phosphoenolpyruvate carboxykinase level in liver at 5 mg/kg administered bid for 7 days by Western blotting analysis; assay type: functional, organism-based; parameters: dose 5 mg/kg
# Outline: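 Male ICR mice with STZ-induced T1DM (fasting glucose >350 mg/dL, used 4 weeks after STZ) were dosed ip at 5.0 mg/kg twice daily for 7 days. Liver homogenates (60 µg) were run on 8% SDS-PAGE and Western blotted with PEPCK antibody (1:1000), with ECL detection. PEPCK (70 kDa) and β-actin (43 kDa) were quantified by densitometry; n = 3.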
# Mus musculus [22] = experiment: Antidiabetic activity in STZ-induced ICR mouse T1DM model assessed as increase in plasma insulin level at 1 mg/kg, ip after 60 mins by ELISA (reference value: 15.7 +/- 1.0 pmol/L); assay type: functional; details: route intraperitoneal
# Mus musculus [23] = experiment: Antidiabetic activity in STZ-induced ICR mouse T1DM model assessed as increase in plasma insulin level at 5 mg/kg, ip after 60 mins by ELISA (reference value: 14.7 +/- 0.4 pmol/L); assay type: functional; details: route intraperitoneal
# Mus musculus [24] = experiment: Antidiabetic activity in diet-induced ICR mouse T2DM model assessed as increase in plasma insulin level at 0.1 mg/kg, ip after 60 mins by ELISA (reference value: 111.8 +/- 5.2 pmol/L); assay type: functional; details: route intraperitoneal
# Mus musculus [25] = experiment: Antidiabetic activity in ip dosed diet-induced ICR mouse T2DM model assessed as reduction in plasma glucose level after 60 mins; assay type: functional, organism-based; outline: as §1
# Mus musculus [26] = experiment: Antidiabetic activity in diet-induced ICR mouse T2DM model assessed as increase in plasma insulin level at 1 mg/kg, ip after 60 mins by ELISA (reference value: 111.6 +/- 2.7 pmol/L); assay type: functional; details: route intraperitoneal
# Mus musculus [27] = experiment: Antidiabetic activity in ip dosed normal ICR mouse assessed as reduction in plasma glucose level after 60 mins; assay type: functional, organism-based; outline: as §1
# Mus musculus [28] = experiment: Antidiabetic activity in STZ-induced ICR mouse T1DM model assessed as increase in plasma insulin level at 0.5 mg/kg, ip after 60 mins by ELISA (reference value: 16.2 +/- 0.7 pmol/L); assay type: functional; details: route intraperitoneal
# Mus musculus [29] = experiment: Antidiabetic activity in normal ICR mouse assessed as increase in plasma insulin level at 0.1 mg/kg, ip after 60 mins by ELISA (reference value: 54 +/- 3.4 pmol/L); assay type: functional; details: route intraperitoneal
# Mus musculus [30] = experiment: Antidiabetic activity in ip dosed STZ-induced ICR mouse T1DM model assessed as reduction in plasma glucose level after 60 mins; assay type: functional, organism-based; outline: as §1
# Mus musculus [31] = experiment: Antidiabetic activity in diet-induced ICR mouse T2DM model assessed as reduction in plasma glucose level after 30 mins post glucose challenge by ip glucose tolerance test (reference value: 406 +/- 9 mg/dL); assay type: functional
# Mus musculus [32] = experiment: Antidiabetic activity in diet-induced ICR mouse T2DM model assessed as increase in plasma insulin level at 0.5 mg/kg, ip after 60 mins by ELISA (reference value: 120.8 +/- 4.3 pmol/L); assay type: functional; details: route intraperitoneal
# Mus musculus [33] = experiment: Antidiabetic activity in diet-induced ICR mouse T2DM model assessed as increase in plasma insulin level at 3 mg/kg, ip after 60 mins by ELISA (reference value: 112.1 +/- 3.2 pmol/L); assay type: functional; details: route intraperitoneal
# Mus musculus [34] = experiment: Antidiabetic activity in diet-induced ICR mouse T2DM model assessed as reduction in plasma glucose level after 60 to 150 mins post glucose challenge by ip glucose tolerance test; assay type: functional, organism-based
# Mus musculus [35] = experiment: Antidiabetic activity in normal ICR mouse assessed as increase in plasma insulin level at 1 mg/kg, ip after 60 mins by ELISA (reference value: 60.3 +/- 3.7 pmol/L); assay type: functional; details: route intraperitoneal
structure (smiles),measurement,setting,value
COC(=O)C1=C[C@H](O)C[C@H]2[C@]3(C)C[C@@H](c4ccoc4)OC(=O)[C@H]3C[C@H](O[C@@H]3O[C@H](CO)[C@@H](O)[C@H](O)[C@H]3O)[C@@]12C,Activity,[1],inactive
same,Activity,Mus musculus [2],inactive
same,Activity,Mus musculus [3],inactive
same,Activity,MIN6,inactive
COc1ccc(Cl)cc1C(=O)NCCc1ccc(S(=O)(=O)NC(=O)NC2CCCCC2)cc1 [GLYBURIDE],Activity,Mus musculus [4],145.8 pmol/L
same,Activity,Mus musculus [5],208.8 pmol/L
same,Activity,Mus musculus [6],84 mg/dL
same,Activity,Mus musculus [7],108 mg/dL
C[C@@]12C[C@@H](c3ccoc3)OC(=O)[C@@H]1C[C@@H]1OC(=O)[C@@]3(O)[C@@H](O[C@@H]4O[C@H](CO)[C@@H](O)[C@H](O)[C@H]4O)CC[C@@H]2[C@@]13C [BORAPETOSIDE A],fold change (FC),Mus musculus [8],2
same,fold change (FC),Mus musculus [9],2
same,Activity,[1],inactive
same,Activity,Mus musculus [2],Active
same,Activity,Mus musculus [3],Active
same,Activity,MIN6,inactive
CN(C)C(=N)NC(=N)N [METFORMIN],Activity,Mus musculus [10],Active
same,Activity,Mus musculus [11],Active
same,Activity,Mus musculus [12],15.1 pmol/L
COC(=O)C1=CCC[C@H]2[C@]3(C)C[C@@H](c4ccoc4)OC(=O)[C@@H]3C[C@@H](O[C@@H]3O[C@H](CO)[C@@H](O)[C@H](O)[C@H]3O)[C@@]12C [BORAPETOSIDE C],Activity,Mus musculus [13],257.6 pmol/L
same,Activity,Mus musculus [14],16.3 pmol/L
same,Activity,Mus musculus [15],14.8 pmol/L
same,Activity,Mus musculus [16],Active
same,Activity,Mus musculus [17],293 mg/dL
same,Activity,Mus musculus [18],142.6 pmol/L
same,Activity,Mus musculus [19],149.6 pmol/L
same,Activity,Mus musculus [20],70.7 pmol/L
same,Activity,[1],inactive
same,Activity,Mus musculus [21],Active
same,Activity,Mus musculus [22],15.9 pmol/L
same,Activity,Mus musculus [23],14.3 pmol/L
same,Activity,Mus musculus [24],111.3 pmol/L
same,Activity,Mus musculus [25],Dose-dependent effect
same,Activity,Mus musculus [26],173 pmol/L
same,Activity,Mus musculus [27],Dose-dependent effect
same,Activity,Mus musculus [2],Active
same,Activity,Mus musculus [28],15.7 pmol/L
same,Activity,Mus musculus [29],71.5 pmol/L
same,Activity,Mus musculus [30],Dose-dependent effect
same,Activity,Mus musculus [31],343 mg/dL
same,Activity,Mus musculus [32],170.8 pmol/L
same,Activity,Mus musculus [3],Active
same,Activity,Mus musculus [33],253.9 pmol/L
same,Activity,Mus musculus [34],Active
same,Activity,Mus musculus [35],63 pmol/L
same,Activity,MIN6,inactive
